Experimental data from the EternaBench riboswitch data.

Test system: MS2 coat protein
Test: apparent Kd, MS2 coat protein; higher = weaker binding; RNA-MaP array; FMN 200 µM where present
How it was run: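 The apparent Kd comes from binding curves fitted cluster by cluster, filtered, and summarised as a median. Those curves followed SNAP-549-labelled MS2 coat protein from 0.7 or 1.5 nM, doubling to 3 µM, on Illumina sequencing-chip clusters where stalled E. coli RNA polymerase had transcribed the designs, without and then with constant ligand. The buffer was 100 mM Tris-HCl pH 7.5, 80 mM KCl, 4 mM MgCl2, BSA, DTT, yeast tRNA and Tween-20, and green signal was normalised to red-channel RNA signal and control-cluster median Fmax.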

[1] = designed as: ON switch for flavin mononucleotide, no ligand
[2] = ligand present: flavin mononucleotide, designed as: ON switch for flavin mononucleotide
[3] = designed as: OFF switch for flavin mononucleotide, no ligand
[4] = ligand present: flavin mononucleotide, designed as: OFF switch for flavin mononucleotide

Sequence | apparent Kd [1] [nM] | apparent Kd [2] [nM] | apparent Kd [3] [nM] | apparent Kd [4] [nM]
CCCAUCGCAUGAGGAUAUGGUCAGCUUUGCUGACCAGAAGGCAUGUCAUAAGACAUGAGGAUCACCCAUGUAGUUAAGAUGGGA | 654 | 48.3 |  | 
ACAUUCACUCGACUGGUUCUUAACAUGAGGAUCACCCAUGUAGAGGAUAUAGGAAUUCUGGGUUCCUAGAAGGCUACGUGAGUG |  |  | 15.9 | 76.7
GUACAGUAGUGAGGAUAUACGAGAUCGAUAGAUCGGCGAUCCAAUAAUACAUGAGGAUCACCCAUGUAGAAGGCACUUCUGUAC |  |  | 7.69 | 113
GGAGAGUCAGGAUAUACAUGAGGAUCACCCAUGUUGGAAAGUGGAGGGACGGGAGUCCGUAGAAGGGACGAGAG |  |  | 34.4 | 27.7
GUAACAUGAGGAUCACCCAUGUAUAGAACACUCAAUAGAUCUGAGGAUAUAGUGGAAUUUACACACUAGAAGGCAGUGGGUACA | 53.9 | 31.9 |  | 
AUACAUGAGGAUCACCCAUGUUACUGGGUCUAAAUAGAACGUAGAAGGAUGUAUUUACACAUAACAUAGGAUAUACUAUAUAGU |  |  | 153 | 72.8
GGAGCACACAUUCACAUGAGGAUCACCCAUGUCAAAAGACAUGAGGAUAUGGAUCCGAAAAGGAUCCAGAAGGCAUGGUGCUCC | 483 | 25.5 |  | 
AAGCUGGUAGGAUAUGCUAGGGCGACUAAUGCGCCGAUAGUACAUGAGGAUCACCCAUGUAGAAGGGCCAGAAA |  |  | 24.3 | 18.4
AAAAAGUCAGGAUAUGGAAAAAAAAAAAAAAAAAAAAAAAACCAGAAGGGACAUGAGGAUCACCCAUGUAAAAA |  |  | 71.5 | 43.8
GGAUCGAUAGUGAGGAUAUACCACUGGAUACAGUGGUAGAAGGCACAUGAGGAUCACCCAUGUCCUAACGAUCC |  |  | 20.6 | 99.4
UUUUUAUAAUAGAAGGAGGACUUCAUGAGGAUCACCCAUGUGUUAGUACUUAGGAUAUGUAAUAACAUGAGGAUCACCCAUGUC | 45.3 | 45.7 |  | 
AUGAGUAAAGCAGGAUAUCUAUUGUCUCUGUAACAUGAGGAUCACCCAUGUAGAGAAGGGCUUAGUCAUUCUCUUCGGAGUUGU |  |  | 17.4 | 16.6
AGUCAUACAGGAUAUACAUGAGGAUCACCCAUGUAUAUCCAAAAUGGGUGAUCCUCAUGUAGAAGGGUAUGACA |  |  | 10.3 | 10.5
AUAGGAUUGCGAGGAUAUUAGCGCGGGCCUUCAGACUUACGAAAUGACAUGAGGAUCACCCAUGUUAAGAAGGCGCAUCAAAUG |  |  | 6.58 | 58.3
AGAUAUGAUGCAGGAUAUCUAUCUUGAAUGAGGAGAGAAGGGCAAGCAGAGACAUAAGCCUUAUUACAUGAGGAUCACCCAUGU |  |  | 10.2 | 7.9
GUAGCAUACCGAGGAUAUUCAUACAGGAAACUGACAUGAGGAUCACCCAUGUGGCGAAAGCCUUGGGAGAAGGCGGAAUGCUAC | 637 | 28.4 |  | 
AAAUAAACUACCAUAAUAUCCUCACAUGAGGAUCACCCAUGUCAGGAUAUUUGUCCUAAAAGGACAGAGAAGGGACGUGGUAGA |  |  | 5.43 | 11.1
GUGCAGGUAGGAUAUCCACCGGCAAACAUGAGGAUCACCCAUGUGACGCUCCCUUGUCUUGGAGAAGGGCCGGCAU |  |  | 33.1 | 27.5
UGUCGGAGCAGAGGAUAUUACAUGAGGAUCACCCAUGUAUGAACCAAUAGCGGGAAACAGCAAUGUAAGAAGGCUGCUCCGACA |  |  | 34.6 | 140
AAAUAGCAUGAGGAUAUUGGACUGGAUUCAGUACGAGAAGGCAUGACAUGAGGAUCACCCAUGUUGUGUUGGGA |  |  | 19.7 | 44.8
UUUUUACAUGAGGAUCACCCAUGUGAGGAUAUGGAUUCGCUGGCCGUAGCCAGUGGAUCCAGAAGGCGCAUGAU |  |  | 82.7 | 280

Sequence | apparent Kd [1] [nM] | apparent Kd [2] [nM] | apparent Kd [3] [nM] | apparent Kd [4] [nM]
ACUGUCGCGUGAGGAUAUGGUCUGCAGUGCUGACCAGAAGGCAUGUCGAUAGACAUGAGGAUCACCCAUGUGGUUAGGGCGGCA | 933 | 467 |  | 
CUCUUGUGAGGAUAUCAGUAGUAAAAAAAUAAAAUUACUACUGAGAAGGCACAUGAGGAUCACCCAUGUGACUU |  |  | 26.2 | 30.5
ACUCGCGGAGAGAAGGGAUUUGUACAUGAGGAUCACCCAUGUCGCACGGUCAGGAUAUCUUCGUCAGGUACAACAUACGUCCCG | 16.8 | 6.99 |  | 
CGCUGUCAUGCAGGAUAUGCAUUGGAUUGCAAUGCAGAAGGGCGAUUACAUGAGGAUCACCCAUGUGUAGACAGUGAAGAAGAG | 160 | 12.6 |  | 
CCAAGCUGUGUGAGGAUAUGCUGGUCCUUGGAUCAGCAGAAGGCACAUGAGGAUCACCCAUGUGAAAAGCUUGG |  |  | 15.1 | 52.1
AGUUGGCGAGGAUAUACAUGAGGAUCACCCAUGUGAAAUAUAAUAGUGAGGAAGAAAAGUAGAAGGCGCUGACA |  |  | 48.3 | 281
AAAAAGCUAGGAUAUACAUGAAAAAAAAAAAAGUAAAAAAAACAUGAGGAUCACCCAUGUAGAAGGAGCAAAAA |  |  | 44 | 39.5
AAUAUGUUGCAGAAGGUUAUAUUUUUUUAGUACCUCAUGACAUGAGGAUCACCCAUGUUUUUGUUGAAGGAUAUGCAAUAUAUU |  |  | 17.1 | 14.3
UUCAUCAAUGAAGGAUAUCUAUGUCCAACAUGAGGAUCACCCAUGUUGAGGAUCACCUAUGUGUAGGAGAAGGUUAAUAUAACU | 7.98 | 6.38 |  | 
AGAGAAUAGGUAGGAUAUCUUAAUAGAAAGAAUAGAGAAGGACCACAUGAGGAUCACCCAUGUGAAGUCUUGAGACUACAUGGU |  |  | 18.1 | 22.9
UCCGCGCGCGUAGGAUAUACAUGAGGAUCACCCAUGUACCCAUAUGGCUUCCUGAAUCUUGCAAUGUAGAAGGACGCCCGUGGG |  |  | 35.8 | 36.1
GCACUUCGGCAGAAGGGACUAAGGGUAUGGUAGUCAGGAUAUGCAGGGUGGGCGUUUCACAUGAGGAUCACCCAUGUAGGACCA | 21.1 | 7.78 |  | 
GCAUGACAAAGUCAUGCAAUACGAACAUGAGGAUCACCCAUGUAGGAUAUGCUACUCAAAGAGUAGCAGAAGGACAUGUGCCUU |  |  | 36.1 | 288
CGAUAGGACAGAGGAUAUACACAUGAGGAUCACCCAUGUAAUUACAAUUCUUAAGAUUCUAACAUGUAGAAGGCUGUCCUAUCG |  |  | 40.2 | 19.3
UUACUCAUGUAAGGAUAUGCAGCCGUUUCGGUUGCAGAAGGUACUAUAAUACAUGAGGAUCACCCAUGUCUUUUUAAUUUAGAC | 78.4 | 39.6 |  | 
GUCAGCUCGUGAGGAUAUACAACACUACUUCGGCAGUGUAUUAAGAUCACAUGAGGAUCACCCAUGUAGAAGGCACGAGCUGAU |  |  | 14 | 228
CGUAUGUAAGGAUAUAGCCACAUUACGAAUAAGUAGUGUGGCUAGAAGGUACAUGAGGAUCACCCAUGUAUGGG |  |  | 153 | 85.3
GUCGUGUGAGGAUAUGGAUAGUAGCAGUGGCGGUCGGCGACCUAGAAGGCACAUGAGGAUCACCCAUGUAAGAG |  |  | 40.6 | 37.8
UUUAUAAAUUAGAAGGCGUGAUAAAAUACAAUAAACAUGAGGAUCACCCAUGUGUACCCAUGUUAUGAGGAUAUAGUCAUAUAU | 462 | 377 |  | 
UUUUUAUUUGUAGGAUAUGGAGACAUGAGGAUCACCCAUGUAUGAUAAGCUAAAUUAUGAUGUGGCCAGAAGGAUAUUAUUUUU | 51.1 | 72.6 |  | 
AAGCUGUGAGGAUAUACAUGAGGAUCACCCAUGUUAAGGAAGUCUUGGUUAAUUUGGAGUAGAAGGCGCUUAUU |  |  | 30.9 | 25.5
